According to ChEMBL document CHEMBL1121365, “N,N'-Dialkylbis(dichlorophenyl)ethylenediamines and -imidazolidines: relationship between structure and estradiol receptor affinity” (J Med Chem, 1980):

Legend:
[1] = molecular target: T1, Estrogen receptor (Rattus norvegicus) (UniProt P06211+Q62986); test: In vitro association constant when complexed with the Estrogen receptor in Sprague-Dawley rat; Inhibition less than 10% at a ratio of [3H]estradiol/substance of 10e-4 M; format: protein assay
[2] = molecular target: T1, Estrogen receptor (Rattus norvegicus); test: In vitro affinity for rat Estrogen receptor; format: protein assay
[3] = molecular target: T2, Estrogen receptor (Mus musculus) (UniProt O08537+P19785); test: (§1) Uterotrophic effect in immature mice as uterine dry weight(mg) relative to body weight(g) at 1000 ug/day dose; format: functional, tissue-based; settings: Uterus, in the assay text read “100 ug/day” for “1000 ug/day”
Procedure, shortened: (§2)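 Dorfman uterine weight test for estrogenic and antiestrogenic activity. Compounds were dissolved in arachis oil and given subcutaneously. Uterine weight was the read-out.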

[4] = molecular target: T2, Estrogen receptor (Mus musculus); test: (§3) Uterotrophic effect in immature mice as uterine dry weight(mg) relative to body weight(g) at 500 ug/day dose; format: functional, tissue-based; settings: Uterus; procedure, shortened: as §2
[5] = molecular target: T2, Estrogen receptor (Mus musculus); test: Uterotrophic effect in immature mice as uterine dry weight(mg) relative to body weight(g) at 20 ug/day dose; format: functional, tissue-based; settings: Uterus; procedure, shortened: as §2
[6] = molecular target: T2, Estrogen receptor (Mus musculus); test: (§4) Uterotrophic effect in immature mice as uterine dry weight(mg) relative to body weight(g) at 2500 ug/day dose; format: functional, tissue-based; settings: Uterus; procedure, shortened: as §2
[7] = molecular target: T2, Estrogen receptor (Mus musculus); test: (§5) Uterotrophic effect in immature mice as uterine dry weight(mg) relative to body weight(g) at 0 ug/day dose; format: functional, tissue-based; settings: Uterus; procedure, shortened: as §2
[8] = molecular target: T2, Estrogen receptor (Mus musculus); test: Uterotrophic effect in immature mice as uterine dry weight(mg) relative to body weight(g) at 400 ug/day dose; format: functional, tissue-based; settings: Uterus; procedure, shortened: as §2
[9] = molecular target: T2, Estrogen receptor (Mus musculus); test: Uterotrophic effect in immature mice as uterine dry weight(mg) relative to body weight(g) at 24 ug/day dose; format: functional, tissue-based; settings: Uterus; procedure, shortened: as §2
[10] = molecular target: T2, Estrogen receptor (Mus musculus); test: Uterotrophic effect in immature mice as uterine dry weight(mg) relative to body weight(g) at 2400 ug/day dose; format: functional, tissue-based; settings: Uterus; procedure, shortened: as §2
[11] = molecular target: T2, Estrogen receptor (Mus musculus); test: Uterotrophic effect in immature mice as uterine dry weight(mg) relative to body weight(g) at 80 ug/day dose; format: functional, tissue-based; settings: Uterus; procedure, shortened: as §2
[12] = molecular target: T2, Estrogen receptor (Mus musculus); test: Uterotrophic effect in immature mice as uterine dry weight(mg) relative to body weight(g) at 5000 ug/day dose; format: functional, tissue-based; settings: Uterus; procedure, shortened: as §2
[13] = molecular target: T2, Estrogen receptor (Mus musculus); test: as §1; format: functional, tissue-based; settings: Uterus
Procedure, shortened: (§6)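 Dorfman uterine weight test for estrogenic and antiestrogenic properties. Compounds were dissolved in arachis oil and given sc. Other details are in an earlier paper.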

[14] = molecular target: T2, Estrogen receptor (Mus musculus); test: as §4; format: functional, tissue-based; settings: Uterus; procedure, shortened: as §6; remark: listed apart in the source
[15] = molecular target: T2, Estrogen receptor (Mus musculus); test: as §5; format: functional, tissue-based; settings: Uterus; procedure, shortened: as §6; remark: listed apart in the source
[16] = molecular target: T2, Estrogen receptor (Mus musculus); test: as §3; format: functional, tissue-based; settings: Uterus; procedure, shortened: as §6; remark: listed apart in the source
[17] = molecular target: T2, Estrogen receptor (Mus musculus); test: Uterotrophic effect in immature mice as uterine dry weight(mg) relative to body weight(g) at 100 ug/day dose; format: functional, tissue-based; settings: Uterus; procedure, shortened: as §6

T2 sequence (O08537 whole entry, looked up): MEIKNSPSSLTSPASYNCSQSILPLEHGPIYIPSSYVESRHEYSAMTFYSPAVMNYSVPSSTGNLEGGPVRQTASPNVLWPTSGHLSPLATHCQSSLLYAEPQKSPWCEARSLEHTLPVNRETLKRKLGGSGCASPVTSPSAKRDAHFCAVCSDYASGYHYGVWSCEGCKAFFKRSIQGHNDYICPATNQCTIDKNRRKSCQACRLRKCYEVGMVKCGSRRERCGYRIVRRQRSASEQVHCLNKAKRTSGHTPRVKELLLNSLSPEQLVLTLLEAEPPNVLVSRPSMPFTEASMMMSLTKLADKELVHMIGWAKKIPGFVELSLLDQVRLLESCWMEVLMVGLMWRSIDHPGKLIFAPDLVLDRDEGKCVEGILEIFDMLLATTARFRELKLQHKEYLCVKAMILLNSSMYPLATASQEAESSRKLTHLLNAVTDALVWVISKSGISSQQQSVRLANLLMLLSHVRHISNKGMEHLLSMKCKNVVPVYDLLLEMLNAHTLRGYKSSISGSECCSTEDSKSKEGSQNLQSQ
T2 sequence (P19785 whole entry, looked up): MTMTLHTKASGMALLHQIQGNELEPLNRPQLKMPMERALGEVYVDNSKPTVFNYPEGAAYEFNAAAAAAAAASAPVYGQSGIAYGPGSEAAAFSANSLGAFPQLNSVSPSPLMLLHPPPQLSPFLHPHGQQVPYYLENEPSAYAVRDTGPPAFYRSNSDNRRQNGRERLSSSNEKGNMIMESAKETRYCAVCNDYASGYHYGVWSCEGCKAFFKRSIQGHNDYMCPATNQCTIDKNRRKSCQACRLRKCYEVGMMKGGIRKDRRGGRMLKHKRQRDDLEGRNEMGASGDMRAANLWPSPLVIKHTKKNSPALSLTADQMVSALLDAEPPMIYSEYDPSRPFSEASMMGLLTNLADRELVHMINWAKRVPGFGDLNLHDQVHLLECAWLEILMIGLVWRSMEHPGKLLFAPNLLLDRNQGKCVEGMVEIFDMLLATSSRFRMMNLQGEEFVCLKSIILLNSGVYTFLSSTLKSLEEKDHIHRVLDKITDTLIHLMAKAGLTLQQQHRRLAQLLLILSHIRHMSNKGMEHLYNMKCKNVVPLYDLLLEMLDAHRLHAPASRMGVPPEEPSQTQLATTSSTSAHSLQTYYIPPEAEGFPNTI

| inhibition [1] | Ka [2] | Structure (SMILES) | also measured |
| --- | --- | --- | --- |
| < 10% |  | CCN1CN(CC)C(c2ccc(Cl)cc2Cl)C1c1ccc(Cl)cc1Cl (trans isomer) |  |
|  | 180000 | CN1CN(C)C(c2c(Cl)cccc2Cl)C1c1c(Cl)cccc1Cl (stereo in doubt; cis) |  |
| < 10% |  | CCN1CN(CC)C(c2ccc(Cl)c(Cl)c2)C1c1ccc(Cl)c(Cl)c1 (stereo in doubt) |  |
| < 10% |  | CCCCNC(c1ccc(Cl)cc1Cl)C(NCCCC)c1ccc(Cl)cc1Cl (stereo in doubt) |  |
| < 10% |  | CCN1CN(CC)C(c2ccc(Cl)cc2Cl)C1c1ccc(Cl)cc1Cl (stereo in doubt) |  |
| < 10% |  | CCCNC(c1ccc(Cl)cc1Cl)C(NCCC)c1ccc(Cl)cc1Cl (stereo in doubt) |  |
| < 10% |  | CCCCNC(c1c(Cl)cccc1Cl)C(NCCCC)c1c(Cl)cccc1Cl (stereo in doubt; 2h (d,l)) |  |
| < 10% |  | CCCCNC(c1ccc(Cl)cc1Cl)C(NCCCC)c1ccc(Cl)cc1Cl (stereo in doubt; 2d (d,l)) |  |
|  | 1.6e+06 | CCCN1CN(CCC)C(c2c(Cl)cccc2Cl)C1c1c(Cl)cccc1Cl (trans isomer) | Effect [3]: 21.4; Effect [4]: 28; Effect [5]: 19.6; Effect [6]: 43; Effect [7]: 12.9 |
|  | 200000 | CCN1CN(CC)C(c2c(Cl)cccc2Cl)C1c1c(Cl)cccc1Cl (trans isomer) | Effect [8]: 38.1; Effect [9]: 22.8; Effect [10]: 46.2; Effect [11]: 24.2; Effect [7]: 14.9 |
|  | 2.3e+06 | CCCNC(c1c(Cl)cccc1Cl)C(NCCC)c1c(Cl)cccc1Cl (stereo in doubt) | Effect [3]: 17.5; Effect [4]: 22.6; Effect [5]: 14.8; Effect [6]: 31.3; Effect [7]: 12.9 |
| < 10% |  | CCCCNC(c1c(Cl)cccc1Cl)C(NCCCC)c1c(Cl)cccc1Cl (stereo in doubt) |  |
|  | 830000 | CCCNC(c1c(Cl)cccc1Cl)C(NCCC)c1c(Cl)cccc1Cl (stereo in doubt; 2g (d,l)) | Effect [3]: 19.6; Effect [4]: 27.1; Effect [5]: 15.5; Effect [7]: 12.9 |
| < 10% |  | CCCCNC(c1ccc(Cl)c(Cl)c1)C(NCCCC)c1ccc(Cl)c(Cl)c1 (stereo in doubt) |  |
| < 10% |  | CCN1CN(CC)C(c2ccc(Cl)c(Cl)c2)C1c1ccc(Cl)c(Cl)c1 (trans isomer) |  |
|  | 320000 | CCCN1CN(CCC)C(c2c(Cl)cccc2Cl)C1c1c(Cl)cccc1Cl (stereo in doubt) | Effect [3]: 17.7; Effect [4]: 16.2; Effect [12]: 24.5; Effect [6]: 19.7; Effect [7]: 12.8 |
|  | 8.3e+08 | CC[C@H](c1ccc(O)cc1)[C@@H](CC)c1ccc(O)cc1 |  |
| < 10% |  | CCCCN1CN(CCCC)C(c2c(Cl)cccc2Cl)C1c1c(Cl)cccc1Cl (stereo in doubt; cis) |  |
| < 10% |  | CCCCNC(c1ccc(Cl)c(Cl)c1)C(NCCCC)c1ccc(Cl)c(Cl)c1 (stereo in doubt; 2k (d,l)) |  |
| < 10% |  | CCCCN1CN(CCCC)C(c2c(Cl)cccc2Cl)C1c1c(Cl)cccc1Cl (stereo in doubt; trans) |  |
|  | 200000 | CCN1CN(CC)C(c2c(Cl)cccc2Cl)C1c1c(Cl)cccc1Cl (cis isomer) | Effect [3]: 17.1; Effect [4]: 19.7; Effect [6]: 22.3; Effect [7]: 12.8 |
| < 10% |  | CCCNC(c1ccc(Cl)cc1Cl)C(NCCC)c1ccc(Cl)cc1Cl (stereo in doubt; 2c (d,l)) |  |
|  | 480000 | CN1CN(C)C(c2c(Cl)cccc2Cl)C1c1c(Cl)cccc1Cl (stereo in doubt; trans) |  |
| < 10% |  | CCN1CN(CC)C(c2cc(Cl)cc(Cl)c2)C1c1cc(Cl)cc(Cl)c1 (cis isomer) |  |
| < 10% |  | CCN1CN(CC)C(c2cc(Cl)cc(Cl)c2)C1c1cc(Cl)cc(Cl)c1 (trans isomer) |  |

| Structure (SMILES) | inhibition [1] | Ka [2] | also measured |
| --- | --- | --- | --- |
| CNC(c1c(Cl)cccc1Cl)C(NC)c1c(Cl)cccc1Cl (stereo in doubt) |  | 91000 |  |
| CCNC(c1c(Cl)cccc1Cl)C(NCC)c1c(Cl)cccc1Cl (stereo in doubt; 2f (d,l)) |  | 130000 |  |
| CCNC(c1ccc(Cl)cc1Cl)C(NCC)c1ccc(Cl)cc1Cl (stereo in doubt; 2b (d,l)) | < 10% |  |  |
| CCNC(c1cc(Cl)cc(Cl)c1)C(NCC)c1cc(Cl)cc(Cl)c1 (stereo in doubt; 21 (d,l)) | < 10% |  |  |
| CNC(c1ccc(Cl)cc1Cl)C(NC)c1ccc(Cl)cc1Cl (stereo in doubt; 2a (d,l)) | < 10% |  |  |
| CCNC(c1ccc(Cl)c(Cl)c1)C(NCC)c1ccc(Cl)c(Cl)c1 (stereo in doubt) | < 10% |  |  |
| CNC(c1c(Cl)cccc1Cl)C(NC)c1c(Cl)cccc1Cl (stereo in doubt; 2e (d,l)) |  | 140000 |  |
| CCNC(c1c(Cl)cccc1Cl)C(NCC)c1c(Cl)cccc1Cl (stereo in doubt) |  | 670000 | Effect [13]: 27.4; Effect [14]: 35.6; Effect [15]: 12.8; Effect [16]: 23.5; Effect [17]: 22.7 |
| CNC(c1ccc(Cl)cc1Cl)C(NC)c1ccc(Cl)cc1Cl (stereo in doubt) | < 10% |  |  |
| CCNC(c1ccc(Cl)c(Cl)c1)C(NCC)c1ccc(Cl)c(Cl)c1 (stereo in doubt; 2i (d,l)) | < 10% |  |  |
| CCNC(c1cc(Cl)cc(Cl)c1)C(NCC)c1cc(Cl)cc(Cl)c1 (stereo in doubt) | < 10% |  |  |
| CCNC(c1ccc(Cl)cc1Cl)C(NCC)c1ccc(Cl)cc1Cl (stereo in doubt) | < 10% |  |  |
